Results reported in ChEMBL document CHEMBL1153584 (Eur J Med Chem, 2009).
Values after ≈ are worked out from the molar mass of the structure shown.

Tests used:
Type in all cases: functional, cell-based
SK-OV-3 = experiment: Anticancer activity against human SKOV3 cells after 72 hrs by sulforhodamine B assay; details: SK-OV-3, 72 h
In short: (§1)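 Cells kept in RPMI 1640 with 10% FBS and passaged with trypsin-EDTA. Seeded at 1-2 × 10^4 cells/well and grown 24 h, then given compounds dissolved in culture medium, in triplicate. Exposure 48 h at 37 °C in 5% CO2. Fixed with cold 10% TCA, stained with 0.4% SRB in 1% acetic acid, dye solubilized in 10 mM Tris base (pH 10.5), absorbance read at 520 nm. IC50 is the concentration giving 50% inhibition.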

SK-MEL-2 = experiment: Anticancer activity against human SK-MEL-2 cells after 72 hrs by sulforhodamine B assay; details: SK-MEL-2, 72 h; in short: as §1
A549 = experiment: Anticancer activity against human A549 cells after 72 hrs by sulforhodamine B assay; details: A549, 72 h
XF498 = experiment: Anticancer activity against human XF498 cells after 72 hrs by sulforhodamine B assay; details: XF498, 72 h; in short: as §1
HCT-15 = experiment: Anticancer activity against human HCT15 cells after 72 hrs by sulforhodamine B assay; details: HCT-15, 72 h; in short: as §1

Compound | IC50 (SK-OV-3) [µg/mL] | IC50 (SK-MEL-2) [µg/mL] | IC50 (A549) [µg/mL] | IC50 (XF498) [µg/mL] | IC50 (HCT-15) [µg/mL]
CC1CCN(C(=O)CCCC[C@@H](C)O[C@@H]2O[C@@H](C)[C@H](O[C@@H]3O[C@@H](C)[C@H](O)C[C@H]3O)C[C@H]2O[C@@H]2O[C@@H](C)[C@H](O)C[C@H]2O)CC1 | 0.03 (≈ 0.0486 µM) | 0.03 (≈ 0.0486 µM) | 0.06 (≈ 0.0971 µM) | 0.06 (≈ 0.0971 µM) | 0.02 (≈ 0.0324 µM)
C[C@H](CCCCC1CO1)O[C@@H]1O[C@@H](C)[C@H](O[C@@H]2O[C@@H](C)[C@H](O)C[C@H]2O)C[C@H]1O[C@@H]1O[C@@H](C)[C@H](O)C[C@H]1O (some centres undefined) | 0.14 (≈ 0.262 µM) | 0.65 (≈ 1.22 µM) | 0.76 (≈ 1.42 µM) | 0.65 (≈ 1.22 µM) | 0.21 (≈ 0.393 µM)
CCCCCC[C@H](CCCCCCCCCCC(=O)OC)O[C@@H]1O[C@@H](C)[C@H](O[C@@H]2O[C@@H](C)[C@H](O)C[C@H]2O)C[C@H]1O[C@@H]1O[C@@H](C)[C@H](O)C[C@H]1O | 0.24 (≈ 0.34 µM) | 0.32 (≈ 0.454 µM) | 0.12 (≈ 0.17 µM) | 0.32 (≈ 0.454 µM) | 0.1 (≈ 0.142 µM)
CCc1ccc(NC(=O)CCCC[C@@H](C)O[C@@H]2O[C@@H](C)[C@H](O)C[C@H]2O)cc1 | 0.24 (≈ 0.632 µM) | 0.11 (≈ 0.29 µM) | 0.34 (≈ 0.896 µM) | 0.25 (≈ 0.659 µM) | 0.2 (≈ 0.527 µM)
C[C@@H]1CCCCCCCCC(=O)O[C@@H]2C[C@@H](O)[C@H](C)O[C@H]2O[C@@H]2C[C@@H](O)[C@H](C)O[C@H]2O1 | 0.14 (≈ 0.315 µM) | 0.44 (≈ 0.99 µM) | 0.57 (≈ 1.28 µM) | 0.43 (≈ 0.967 µM) | 0.54 (≈ 1.21 µM)
COC(=O)CCCC[C@@H](C)O[C@@H]1O[C@@H](C)[C@H](O[C@@H]2O[C@@H](C)[C@H](O)C[C@H]2O)C[C@H]1O[C@@H]1O[C@@H](C)[C@H](O)C[C@H]1O | 0.14 (≈ 0.254 µM) | 0.41 (≈ 0.745 µM) | 0.13 (≈ 0.236 µM) | 0.19 (≈ 0.345 µM) | 0.21 (≈ 0.381 µM)
C=CCCCCOC(=O)CCCC[C@@H](C)O[C@@H]1O[C@@H](C)[C@H](O)C[C@H]1O | 0.31 (≈ 0.865 µM) | 0.22 (≈ 0.614 µM) | 0.12 (≈ 0.335 µM) | 0.15 (≈ 0.418 µM) | 0.12 (≈ 0.335 µM)
C[C@H](CCCCC(=O)O)O[C@@H]1O[C@@H](C)[C@H](O)C[C@H]1O [DAUMONE] | 0.02 (≈ 0.0724 µM) | 0.07 (≈ 0.253 µM) | 0.03 (≈ 0.109 µM) | 0.09 (≈ 0.326 µM) | 0.05 (≈ 0.181 µM)
COc1cccc2c1C(=O)c1c(O)c3c(c(O)c1C2=O)C[C@@](O)(C(=O)CO)C[C@@H]3O[C@H]1C[C@H](N)[C@H](O)[C@H](C)O1 [DOXORUBICIN] | 0.024 (≈ 0.0442 µM) | 0.015 (≈ 0.0276 µM) |  | 0.19 (≈ 0.35 µM) | 0.02 (≈ 0.0368 µM)

Further lines, results first:

IC50 (SK-OV-3) [µg/mL] | IC50 (SK-MEL-2) [µg/mL] | IC50 (A549) [µg/mL] | IC50 (XF498) [µg/mL] | IC50 (HCT-15) [µg/mL] | Compound
0.07 (≈ 0.101 µM) | 0.09 (≈ 0.13 µM) | 0.07 (≈ 0.101 µM) | 0.05 (≈ 0.0724 µM) | 0.02 (≈ 0.029 µM) | C[C@H](CCCCC(=O)Nc1cccc(Br)c1)O[C@@H]1O[C@@H](C)[C@H](O[C@@H]2O[C@@H](C)[C@H](O)C[C@H]2O)C[C@H]1O[C@@H]1O[C@@H](C)[C@H](O)C[C@H]1O
0.32 (≈ 0.571 µM) | 0.33 (≈ 0.588 µM) | 0.64 (≈ 1.14 µM) | 0.43 (≈ 0.767 µM) | 0.53 (≈ 0.945 µM) | CCCCCC[C@H](CCCCCCCCCCC(=O)O)O[C@@H]1O[C@@H](C)[C@H](O[C@@H]2O[C@@H](C)[C@H](O)C[C@H]2O)C[C@H]1O
0.73 (≈ 1.64 µM) | 0.33 (≈ 0.742 µM) | 0.63 (≈ 1.42 µM) | 0.34 (≈ 0.765 µM) | 0.65 (≈ 1.46 µM) | C[C@@H]1O[C@H]2O[C@@H](C)CCCCCCCCC(=O)O[C@@H]3C[C@@H](O)[C@@H](O[C@H]3C)O[C@@H]2C[C@H]1O
0.73 (≈ 1.31 µM) | 0.43 (≈ 0.77 µM) | 0.78 (≈ 1.4 µM) | 0.45 (≈ 0.805 µM) | 0.21 (≈ 0.376 µM) | CCCCCC[C@@H](C)O[C@@H]1O[C@@H](C)[C@H](O)C[C@H]1O[C@@H]1O[C@@H](C)[C@H](OC(=O)CCCC)C[C@H]1OC(=O)CCCC
0.01 (≈ 0.0162 µM) | 0.04 (≈ 0.065 µM) | 0.08 (≈ 0.13 µM) | 0.07 (≈ 0.114 µM) | 0.06 (≈ 0.0974 µM) | C[C@H](CCCCC(=O)NCc1ccco1)O[C@@H]1O[C@@H](C)[C@H](O[C@@H]2O[C@@H](C)[C@H](O)C[C@H]2O)C[C@H]1O[C@@H]1O[C@@H](C)[C@H](O)C[C@H]1O
0.14 (≈ 0.249 µM) | 0.33 (≈ 0.588 µM) | 0.24 (≈ 0.427 µM) | 0.43 (≈ 0.766 µM) | 0.14 (≈ 0.249 µM) | C[C@H](CCCCCCN=[N+]=[N-])O[C@@H]1O[C@@H](C)[C@H](O[C@@H]2O[C@@H](C)[C@H](O)C[C@H]2O)C[C@H]1O[C@@H]1O[C@@H](C)[C@H](O)C[C@H]1O
0.65 (≈ 1.62 µM) | 0.33 (≈ 0.824 µM) | 0.76 (≈ 1.9 µM) | 0.25 (≈ 0.624 µM) | 0.54 (≈ 1.35 µM) | C[C@H](CCCCC(=O)NCCCN1CCCC1=O)O[C@@H]1O[C@@H](C)[C@H](O)C[C@H]1O
0.54 (≈ 1.18 µM) | 0.13 (≈ 0.284 µM) | 0.24 (≈ 0.523 µM) | 0.52 (≈ 1.13 µM) | 0.75 (≈ 1.64 µM) | C[C@H](CCCCC(=O)OCc1cccc(Oc2ccccc2)c1)O[C@@H]1O[C@@H](C)[C@H](O)C[C@H]1O
0.32 (≈ 0.832 µM) | 0.53 (≈ 1.38 µM) | 0.54 (≈ 1.4 µM) | 0.62 (≈ 1.61 µM) | 0.34 (≈ 0.884 µM) | C=CCN1CCN(C(=O)CCCC[C@@H](C)O[C@@H]2O[C@@H](C)[C@H](O)C[C@H]2O)CC1
0.24 (≈ 0.509 µM) | 0.11 (≈ 0.233 µM) | 0.16 (≈ 0.339 µM) | 0.42 (≈ 0.89 µM) | 0.31 (≈ 0.657 µM) | CCCCCCCCCCCCCCNC(=O)CCCC[C@@H](C)O[C@@H]1O[C@@H](C)[C@H](O)C[C@H]1O
